{"source": "ChEMBL document CHEMBL1147630", "about": "“New PDMP analogues inhibit process outgrowth in an insect cell line” (Bioorg Med Chem Lett, 2004)", "key": {"[1]": {"tested_on": "MRRL-CH1", "test": "Inhibitory effect on outgrowth of MRRL-CH1 cell line at 5 uM concentration; Irreversible", "type": "functional, cell-based", "settings": "Manduca sexta", "how_it_was_run": "(§1)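 Embryonic Manduca sexta MRRL-CH1 cells, grown attached in DL medium in room air. Analogue in DMSO was added to well cultures 2–4 days after seeding, for 48 h. Drug was then diluted 16-fold by two medium exchanges, and cells were followed for 6 more days. Neurite outgrowth and reversibility were judged from photographs taken at 0, 24 and 48 h of exposure and at 24, 48 and 144 h after removal. Duplicates, with DMSO vehicle control.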"}, "[2]": {"tested_on": "MRRL-CH1", "test": "Inhibitory effect on outgrowth of MRRL-CH1 cell line at 0.5 uM concentration; Reversible", "type": "functional, cell-based", "settings": "Manduca sexta", "how_it_was_run": "as §1"}, "[3]": {"tested_on": "MRRL-CH1", "test": "Inhibitory effect on outgrowth of MRRL-CH1 cell line at 1 uM concentration; Irreversible", "type": "functional, cell-based", "settings": "Manduca sexta", "how_it_was_run": "as §1"}, "[4]": {"tested_on": "SH-SY5Y", "test": "Concentration required to inhibit neurite outgrowth in SH-SY5Y cell line", "type": "functional, cell-based"}, "[5]": {"species": "Rattus norvegicus", "test": "Concentration required to reduce the length of total axon plexus in rat embryonic hippocampal neurons", "type": "functional"}, "[6]": {"tested_on": "MRRL-CH1", "test": "Inhibitory effect on outgrowth of MRRL-CH1 cell line at 0.5 uM concentration; No Effect", "type": "functional, cell-based", "settings": "Manduca sexta", "how_it_was_run": "as §1"}, "[7]": {"tested_on": "MRRL-CH1", "test": "Inhibitory effect on outgrowth of MRRL-CH1 cell line at 5 uM concentration; No Effect", "type": "functional, cell-based", "settings": "Manduca sexta", "how_it_was_run": "as §1"}, "[8]": {"tested_on": "MRRL-CH1", "test": "Inhibitory effect on outgrowth of MRRL-CH1 cell line at 1 uM concentration; No Effect", "type": "functional, cell-based", "settings": "Manduca sexta", "how_it_was_run": "as §1"}}, "note": "Calls of active or inactive are those of the source. The calls are words filed in the database; no cut-off is given here.", "data": [{"smiles": "CCCCCCCCCC(=O)N[C@H](CN1CCOCC1)[C@H](O)c1ccc(OC)cc1", "values": [{"measurement": "Inhibitory effect", "setting": "[1]", "value": "Irreversible"}, {"measurement": "Inhibitory effect", "setting": "[2]", "value": "Reversible"}, {"measurement": "Inhibitory effect", "setting": "[3]", "value": "Irreversible"}]}, {"smiles": "CCCCCCCCCC(=O)N[C@H](CN1CCOCC1)[C@H](O)c1ccc(OC(C)(C)C)cc1", "values": [{"measurement": "Inhibitory effect", "setting": "[1]", "value": "Irreversible"}, {"measurement": "Inhibitory effect", "setting": "[2]", "value": "Reversible"}, {"measurement": "Inhibitory effect", "setting": "[3]", "value": "Irreversible"}]}, {"smiles": "CCCCCCCCCC(=O)N[C@H](CN1CCOCC1)[C@H](O)c1ccc2c(c1)OCO2", "values": [{"measurement": "Inhibitory effect", "setting": "[1]", "value": "Irreversible"}, {"measurement": "Inhibitory effect", "setting": "[2]", "value": "Reversible"}, {"measurement": "Inhibitory effect", "setting": "[3]", "value": "Irreversible"}]}, {"smiles": "CCCCCCCCCC(=O)N[C@H](CN1CCOCC1)[C@H](O)c1ccccc1", "values": [{"measurement": "Concentration", "setting": "[4]", "value": 20, "unit": "µM"}, {"measurement": "Concentration", "setting": "[5]", "value": 50, "unit": "µM"}, {"measurement": "Inhibitory effect", "setting": "[6]", "value": "inactive"}, {"measurement": "Inhibitory effect", "setting": "[7]", "value": "inactive"}, {"measurement": "Inhibitory effect", "setting": "[8]", "value": "inactive"}]}]}
